Measured values: ChEMBL document CHEMBL1153955, “Indolylarylsulfones bearing natural and unnatural amino acids. Discovery of potent inhibitors of HIV-1 non-nucleoside wild type and resistant mutant strains reverse transcriptase and coxsackie B4 virus” (J Med Chem, 2009)

Tests used:
[1] = Cytotoxicity against feline CRFK cells by MTS assay; format: cell-based, Felis catus; details: cat
[2] = Cytotoxicity against human HeLa cells assessed as drug level causing microscopically detectable alteration of normal cell morphology after 3 days; format: cell-based
Method in brief: (§1)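 Serial compound dilutions added to confluent HeLa or Vero monolayers. MCC = minimum concentration causing microscopically detectable alteration of cell morphology after 3 days of incubation.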

[3] = Cytotoxicity against MDCK cells by MTS assay; format: cell-based, Canis lupus familiaris; details: dog
[4] = molecular target: Human immunodeficiency virus type 1 reverse transcriptase (Human immunodeficiency virus 1, UniProt Q72547, K103N); assay: Inhibition of HIV1 reverse transcriptase p66/p51 K103N mutant; details: read-out: IC50
Method in brief: (§2)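 Substrate was 0.5 µg poly(rA)/oligo(dT) 10:1 (0.3 µM 3′-OH ends) with 10 µM [³H]dTTP, at 37 °C. Acid-precipitable radioactivity was counted on GF/C filters after TCA washes.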

[5] = test system: Respiratory syncytial virus; assay: Antiviral activity against RSV Long in human HeLa cells assessed as protection against virus-induced cytopathicity; format: functional, organism-based
Method in brief: (§3)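 Confluent cell monolayers inoculated with 100 CCID₅₀ virus. After 1-2 h adsorption, residual virus removed and cultures incubated with varying compound concentrations. Cytopathicity scored once it reached completion in untreated infected controls. EC₅₀ = dose reducing virus-induced cytopathogenicity by 50%.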

[6] = Cytotoxicity against african green monkey Vero cells assessed as drug level causing microscopically detectable alteration of normal cell morphology after 3 days; format: cell-based; details: chlorocebus sabaeus; method in brief: as §1
Influenza A virus [7] = assay: Antiviral activity against influenza H1N1 virus in MDCK cells assessed as reduction of virus-induced cytopathicity by MTS method; format: functional, organism-based; details: Influenza A virus, H1N1, MDCK
Sindbis virus = assay: Antiviral activity against Sindbis virus in african green monkey Vero cells assessed as protection against virus-induced cytopathicity; format: functional, organism-based; method in brief: as §3
[8] = Cytotoxicity against MDCK cells assessed as drug level causing microscopically detectable alteration of normal cell morphology; format: cell-based, Canis lupus familiaris; details: dog
Felid alphaherpesvirus 1 = assay: Antiviral activity against Feline herpesvirus in feline […] cells assessed as inhibition of virus-induced cytopathicity; format: functional, organism-based
Coxsackievirus B4 [9] = assay: Antiviral activity against Coxsackievirus B4 in african green monkey Vero cells assessed as protection against virus-induced cytopathicity; format: functional, organism-based; details: Enterovirus B; method in brief: as §3
Influenza B virus [10] = assay: Antiviral activity against influenza B virus in MDCK cells assessed as reduction of virus-induced cytopathicity by visual cytopathic effect scoring method; format: functional, organism-based
[11] = Cytotoxicity against human HEL cells assessed as drug level causing microscopically detectable alteration of normal cell morphology after 3 days; format: cell-based
Influenza A virus H3N2 [12] = assay: Antiviral activity against influenza H3N2 virus in MDCK cells assessed as reduction of virus-induced cytopathicity by visual cytopathic effect scoring method; format: functional, organism-based
Influenza A virus H3N2 [13] = assay: Antiviral activity against influenza H3N2 virus in MDCK cells assessed as reduction of virus-induced cytopathicity by MTS method; format: functional, organism-based
L1210 = assay: Antiproliferative activity against mouse L1210 cells after 2 days; format: cell-based; details: L1210, 48 h
Method in brief: (§4)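 Cells seeded at 5 × 10⁴ to 7.5 × 10⁴ cells/200 µL with or without serial compound dilutions; incubated at 37 °C for 2 days (L1210) or 3 days (Molt4/C8, CEM). Cell numbers counted with a Coulter counter. CC₅₀ = concentration reducing proliferation by 50% versus untreated controls, read from plots of cell number (% of control) against concentration. Means of at least two independent experiments.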

Human alphaherpesvirus 1 [14] = assay: Antiviral activity against HSV1 KOS in human HEL cells assessed as protection against virus-induced cytopathicity; format: functional, organism-based; details: Human alphaherpesvirus 1, KOS
[15] = test system: Vesicular stomatitis virus; assay: Antiviral activity against VSV in human HeLa cells assessed as protection against virus-induced cytopathicity; format: functional, organism-based
CCRF-CEM = assay: Antiproliferative activity against human CEM cells after 3 days; format: cell-based; details: 72 h; method in brief: as §4
Human alphaherpesvirus 2 = assay: Antiviral activity against HSV2 G in human HEL cells assessed as protection against virus-induced cytopathicity; format: functional, organism-based; details: Human alphaherpesvirus 2, strain G; method in brief: as §3
[16] = Antiproliferative activity against human Molt4/C8 cells after 3 days; format: cell-based; details: MOLT-4, 72 h; method in brief: as §4
Influenza A virus [17] = assay: Antiviral activity against influenza H1N1 virus in MDCK cells assessed as reduction of virus-induced cytopathicity by visual cytopathic effect scoring method; format: functional, organism-based
Influenza B virus [18] = assay: Antiviral activity against influenza B virus in MDCK cells assessed as reduction of virus-induced cytopathicity by MTS method; format: functional, organism-based
[19] = test system: Human immunodeficiency virus 1; assay: Antiviral activity against HIV1 3B in human CEM cells assessed as protection against virus-induced cytopathicity after 4 days; format: functional, organism-based; details: Human immunodeficiency virus 1, 3B, CCRF-CEM, 96 h
Method in brief: (§5)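 CEM cells (~3 × 10⁵ cells/mL) infected with ~100 CCID₅₀ per mL of HIV-1 (IIIB) or HIV-2 (ROD), then seeded into wells containing compound dilutions. After 4 days at 37 °C, syncytium (giant cell) formation was examined microscopically. EC₅₀ = concentration protecting CEM cells from HIV cytopathicity by 50%.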

Human alphaherpesvirus 1 [20] = assay: Antiviral activity against thymidine kinase deficient and acyclovir resistant HSV1 KOS in human HEL cells assessed as protection against virus-induced cytopathicity; format: functional, organism-based; details: Human alphaherpesvirus 1, KOS
Coxsackievirus B4 [21] = assay: Antiviral activity against Coxsackievirus B4 in human HeLa cells assessed as protection against virus-induced cytopathicity; format: functional, organism-based; details: Enterovirus B; method in brief: as §3
[22] = molecular target: Human immunodeficiency virus type 1 reverse transcriptase (Human immunodeficiency virus 1, UniProt Q72547); assay: Inhibition of HIV1 reverse transcriptase p66/p51; details: read-out: IC50
[23] = test system: Human immunodeficiency virus 2; assay: Antiviral activity against HIV2 ROD in human CEM cells assessed as protection against virus-induced cytopathicity after 4 days; format: functional, organism-based; details: Human immunodeficiency virus 2, ROD, CCRF-CEM, 96 h; method in brief: as §5
[24] = test system: Vesicular stomatitis virus; assay: Antiviral activity against VSV in human HEL cells assessed as protection against virus-induced cytopathicity; format: functional, organism-based
Feline coronavirus = assay: Antiviral activity against Feline coronavirus in feline […] cells assessed as inhibition of virus-induced cytopathicity; format: functional, organism-based; details: Alphacoronavirus 1
Human respirovirus 3 = assay: Antiviral activity against Parainfluenza virus type 3 in african green monkey Vero cells assessed as protection against virus-induced cytopathicity; format: functional, organism-based; details: Human respirovirus 3, Vero; method in brief: as §3
[25] = test system: Mammalian orthoreovirus 1; assay: Antiviral activity against Reovirus 1 in african green monkey Vero cells assessed as protection against virus-induced cytopathicity; format: functional, organism-based; details: Mammalian orthoreovirus 1, Vero; method in brief: as §3
Punta Toro virus = assay: Antiviral activity against Punta Toro virus in african green monkey Vero cells assessed as protection against virus-induced cytopathicity; format: functional, organism-based; method in brief: as §3
[26] = molecular target: Human immunodeficiency virus type 1 reverse transcriptase (Human immunodeficiency virus 1, UniProt Q72547, Y181I); assay: Inhibition of HIV1 reverse transcriptase p66/p51 Y181I mutant; details: read-out: IC50; method in brief: as §2
Vaccinia virus = assay: Antiviral activity against Vaccinia virus Lederle in human HEL cells assessed as protection against virus-induced cytopathicity; format: functional, organism-based; details: Orthopoxvirus vaccinia
[27] = molecular target: Human immunodeficiency virus type 1 reverse transcriptase (Human immunodeficiency virus 1, UniProt Q72547, L100I); assay: Inhibition of HIV1 reverse transcriptase p66/p51 L100I mutant; details: read-out: IC50; method in brief: as §2

Structure (SMILES)	CC50 [1]	MCC at 72 h [2]	CC50 [3]	IC50 [4]	EC50 [5]	MCC at 72 h [6]	EC50 (Influenza A virus [7])	EC50 (Sindbis virus)	MCC [8]	EC50 (Felid alphaherpesvirus 1)	EC50 (Coxsackievirus B4 [9])	EC50 (Influenza B virus [10])	MCC at 72 h [11]	EC50 (Influenza A virus H3N2 [12])	EC50 (Influenza A virus H3N2 [13])	IC50 (L1210)	EC50 (Human alphaherpesvirus 1 [14])	EC50 [15]	IC50 (CCRF-CEM)	EC50 (Human alphaherpesvirus 2)	also measured
Cc1cc(C)cc(S(=O)(=O)c2c(C(=O)NC(C)CS(N)(=O)=O)[nH]c3ccc([N+](=O)[O-])cc23)c1 (configuration not stated)	47.6 µM	≥ 20 µM	9.8 µM	3.28 µM	> 20 µM	≥ 20 µM	> 4 µM	> 20 µM	20 µM	> 20 µM	≥ 20 µM	> 4 µM	≥ 20 µM	> 4 µM	> 4 µM	20 µM	> 20 µM	≥ 20 µM	15 µM	> 20 µM	IC50 [16]: 11 µM; EC50 (Influenza A virus [17]): > 4 µM; EC50 (Influenza B virus [18]): > 4 µM; EC50 [19]: 0.0042 µM; EC50 (Human alphaherpesvirus 1 [20]): > 20 µM; EC50 (Coxsackievirus B4 [21]): ≥ 20 µM; IC50 [22]: 0.028 µM; EC50 [23]: > 10 µM; EC50 [24]: > 20 µM; EC50 (Feline coronavirus): > 20 µM; EC50 (Human respirovirus 3): > 20 µM; EC50 [25]: > 20 µM; EC50 (Punta Toro virus): > 20 µM; IC50 [26]: 26.2 µM; EC50 (Vaccinia virus): > 20 µM; IC50 [27]: 0.364 µM
Cc1cc(C)cc(S(=O)(=O)c2c(C(=O)NC(C)CC(N)=O)[nH]c3ccc([N+](=O)[O-])cc23)c1 (configuration not stated)	21.1 µM	100 µM	> 100 µM	1.09 µM	> 20 µM	100 µM	> 4 µM	> 20 µM	20 µM	> 20 µM	> 20 µM	> 4 µM	20 µM	> 4 µM	> 4 µM	37 µM	> 4 µM	> 20 µM	36 µM	> 4 µM	IC50 [16]: 41 µM; EC50 (Influenza A virus [17]): > 4 µM; EC50 (Influenza B virus [18]): > 4 µM; EC50 [19]: 0.0051 µM; EC50 (Human alphaherpesvirus 1 [20]): > 4 µM; EC50 (Coxsackievirus B4 [21]): ≥ 20 µM; IC50 [22]: 0.033 µM; EC50 [23]: > 10 µM; EC50 [24]: > 4 µM; EC50 (Feline coronavirus): > 20 µM; EC50 (Human respirovirus 3): > 20 µM; EC50 [25]: > 20 µM; EC50 (Punta Toro virus): > 20 µM; IC50 [26]: 11.9 µM; EC50 (Vaccinia virus): > 4 µM; IC50 [27]: 0.191 µM
